Experimental data collected from several papers.
Protocols differ between the studies behind these lines.
Sample: plasma

Structure (SMILES)	test system	setting	measurement	result
NS(=O)(=O)OC[C@@H]1C[C@@H](n2ccc3c(N[C@H]4CCc5ccccc54)ncnc32)C[C@@H]1O	human	intravenous, 15 mg/m², patients	AUC(0-t)	780 ng·h/mL
Cn1cc(Nc2nc(N)nc(-c3cccc(-n4ccc5cc(C6CC6)cc(F)c5c4=O)c3CO)n2)cn1	human	oral, 900 mg, single dose, fasted, suspension	AUC(0-t)	64100 ng·h/mL
C[C@H](O)C(=O)C1=Nc2c(nc(N)[nH]c2=O)NC1	human	oral, 20 mg/kg, single dose, healthy volunteers	AUC(0-t)	5.29 ng·h/mL
CNC(=O)n1ccc2cc(Oc3ccnc(NC(=O)c4ccc(C5CCN(CCO)CC5)cc4)c3)c(OCCOC)cc21	human	oral, 35 mg, single dose, healthy volunteers	AUC(0-inf)	93.4 ng·h/mL
Cc1ccc(C(=O)Nc2ccc(CN3CCN(C)CC3)c(C(F)(F)F)c2)cc1C#Cc1cnc2[nH]ncc2c1	human	oral, 20 mg, single dose, healthy volunteers	AUC(0-t)	105 ng·h/mL
CC(=O)N[C@H]1CC[C@H](NC(=O)CN2CCN(c3nncc(-c4ccc(C)cc4)n3)CC2)CC1	female human	oral, 100 mg, single dose, fasted, healthy volunteers	AUC(0-inf)	6500 ng·h/mL
CC[C@H](C)CCCCC(=O)N[C@@H](CCN)C(=O)N[C@H](C(=O)N[C@@H](CCN)C(=O)N[C@H]1CCNC(=O)[C@H]([C@@H](C)O)NC(=O)[C@H](CCN)NC(=O)[C@H](CCN)NC(=O)[C@H](CC(C)C)NC(=O)[C@@H](Cc2ccccc2)NC(=O)[C@H](CCN)NC1=O)[C@@H](C)O	human	intravenous, 0.75 mg/kg, single dose, infusion	AUC(0-inf)	20500 ng·h/mL
Cl.[2H]C([2H])([2H])CC(=O)c1cnc(NC(=O)C2CC2)cc1Nc1cccc(-c2ncn(C([2H])([2H])[2H])n2)c1OC	human	oral, 20 mg, multiple doses, once daily, steady state	AUC	1100 ng·h/mL
CN1CC[C@@H](c2c(O)cc(O)c3c(=O)cc(-c4ccc(C(F)(F)F)cc4Cl)oc23)[C@@H]1CO	human	oral, 50 mg, patients	AUC(0-t)	1430 ng·h/mL
NC(=S)NN=Cc1ncccc1N	human	oral, 150 mg	AUC(0-t)	990 ng·h/mL
COc1ccc([C@@H](O)c2cc(-c3ncnc4cc(N5CCOCC5)ccc34)c(F)cc2Cl)nn1	human	oral, 200 mg, single dose, patients	AUC(0-t)	6790 ng·h/mL
CC(C)n1c(Nc2cccnc2)nc2cnc(Nc3ccc(N4CCN(C)CC4)cc3)nc21	male human	oral, 150 mg	AUC(0-inf)	1390 ng·h/mL
